Laboratory results reported in ChEMBL document CHEMBL2010694, “Indolyl and dihydroindolyl N-glycinamides as potent and in vivo active NPY5 antagonists” (Bioorg Med Chem Lett, 2012).

Key:
[1] = target: T1, Neuropeptide Y receptor type 5 (Homo sapiens, UniProt Q15761); test: Displacement of [125I]peptide YY from human NPY5 receptor
T1 sequence (Q15761 whole entry): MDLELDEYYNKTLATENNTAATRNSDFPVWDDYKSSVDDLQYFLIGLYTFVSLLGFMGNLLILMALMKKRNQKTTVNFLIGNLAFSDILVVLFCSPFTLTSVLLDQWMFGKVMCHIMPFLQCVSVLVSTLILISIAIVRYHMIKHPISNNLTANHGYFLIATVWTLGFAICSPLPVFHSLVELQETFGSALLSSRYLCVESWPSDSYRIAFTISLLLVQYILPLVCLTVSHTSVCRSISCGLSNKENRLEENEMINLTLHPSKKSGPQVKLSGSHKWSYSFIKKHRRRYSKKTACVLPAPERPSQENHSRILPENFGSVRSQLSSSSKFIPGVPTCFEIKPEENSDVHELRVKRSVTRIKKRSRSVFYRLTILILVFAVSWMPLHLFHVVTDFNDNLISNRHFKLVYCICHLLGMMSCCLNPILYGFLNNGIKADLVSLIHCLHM

[2] = test system: Liver microsomes; test: Intrinsic clearance in rat liver microsomes at 1 uM by LC/MS analysis; type: ADME, Microsome
How it was run: (§1)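 Compound incubated with human or rat liver microsomes; reaction quenched with acetonitrile, centrifuged, and remaining drug in supernatant measured by LC/MS to estimate T1/2, from which intrinsic clearance was derived.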

[3] = test system: Liver microsomes; test: Intrinsic clearance in human liver microsomes at 1 uM by LC/MS analysis; type: ADME, Microsome; how it was run: as §1
[4] = test system: Plasma; test: Plasma concentration in Sprague-Dawley rat at 10 mg/kg, po by LC-MS/MS analysis; type: ADME, organism-based; set-up: dose 10 mg/kg, route oral; conditions: in vivo
How it was run: (§2)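 Male Sprague-Dawley rats (300–350 g), femoral artery cannulated; single 10 mg/kg oral dose in an appropriate vehicle, N = 3. Blood taken predose, 1, 2 and 4 h; brains then collected and stored at -80 °C. Equal portions of plasma or homogenized brain from the three rats pooled per time point, protein precipitated, quantified by LC/MS/MS.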

[5] = test system: Brain; test: Drug uptake in Sprague-Dawley rat brain at 10 mg/kg, po by LC-MS/MS analysis; type: ADME, organism-based; set-up: dose 10 mg/kg, route oral; conditions: in vivo, read-out: Drug uptake; how it was run: as §2

Ki [1] [nM]	CLH [2] [mL/min]	CLH [3] [L/min]	concentration [4] [nM]	concentration [5] [nM]	SMILES
0.9	–	–	–	–	CC(C)S(=O)(=O)NC[C@H]1CC[C@H](NC(=O)Cn2ccc3cccc(Cl)c32)CC1
2.2	11	0.6	1300	100	CC(C)S(=O)(=O)NC[C@H]1CC[C@H](NC(=O)Cn2ccc3cc(F)ccc32)CC1
1.7	–	–	–	–	CC(C)S(=O)(=O)NC[C@H]1CC[C@H](NC(=O)Cn2ccc3c(Cl)cccc32)CC1
5.6	8.7	0.4	769	43	CC(C)S(=O)(=O)NC[C@H]1CC[C@H](NC(=O)Cn2ccc3cc(C#N)ccc32)CC1
1.2	–	–	–	–	CC(C)S(=O)(=O)NC[C@H]1CC[C@H](NC(=O)Cn2ccc3ccc(F)cc32)CC1
1.5	27	1	460	81	CC(C)S(=O)(=O)NC[C@H]1CC[C@H](NC(=O)Cn2ccc3ccccc32)CC1
1	37	2.6	157	134	CC(C)S(=O)(=O)NC[C@H]1CC[C@H](NC(=O)Cn2ccc3ccc(Cl)cc32)CC1

Second part, the compound before the results:

SMILES	Ki [1] [nM]	CLH [2] [mL/min]	CLH [3] [L/min]	concentration [4] [nM]	concentration [5] [nM]
CC(C)S(=O)(=O)NC[C@H]1CC[C@H](NC(=O)CN2CC(C)(C)c3cc(Cl)ccc32)CC1	1.1	205	14	417	50
CC(C)S(=O)(=O)NC[C@H]1CC[C@H](NC(=O)CN2CCOc3cc(Cl)ccc32)CC1	–	35	2.9	428	–
CC(C)S(=O)(=O)NC[C@H]1CC[C@H](NC(=O)Cc2c[nH]c3ccccc23)CC1	12	3.4	0.5	2560	54
CC(C)S(=O)(=O)NC[C@H]1CC[C@H](NC(=O)CN2C(=O)COc3cc(Cl)ccc32)CC1	–	15	0.5	480	–
Cc1ccc2c(c1)CCN2CC(=O)N[C@H]1CC[C@H](CNS(=O)(=O)C(C)C)CC1	3.5	54	3.1	6140	477
CC(C)S(=O)(=O)NC[C@H]1CC[C@H](NC(=O)CN2CCc3cc(F)ccc32)CC1	4	21	1.4	2680	117
CC(C)S(=O)(=O)NC[C@H]1CC[C@H](NC(=O)CCN2CCc3ccccc32)CC1	1.8	7.1	5.8	24	7
CC(C)S(=O)(=O)NC[C@H]1CC[C@H](NC(=O)CN2CCc3c2ccc(F)c3F)CC1	1.5	39	4.5	1520	105
Cc1cc2ccccc2n1CC(=O)N[C@H]1CC[C@H](CNS(=O)(=O)C(C)C)CC1	8.9	49	1.1	242	49
CC(C)S(=O)(=O)NC[C@H]1CC[C@H](NC(=O)CN2C(=O)CCc3cc(Cl)ccc32)CC1	–	40	0.8	877	17
CC(C)S(=O)(=O)NC[C@H]1CC[C@H](NC(=O)Cn2ccc3cc(F)c(F)cc32)CC1	0.9	28	2.5	2080	328
CC(C)S(=O)(=O)NC[C@H]1CC[C@H](NC(=O)CN2CCCc3cc(Cl)ccc32)CC1	–	36	2.8	498	88
CC(C)S(=O)(=O)NC[C@H]1CC[C@H](NC(=O)Cn2c(=O)oc3ccccc32)CC1	10	1.9	0.5	1640	19
CC(C)S(=O)(=O)NC[C@H]1CC[C@H](NC(=O)Cc2cn(C)c3ccccc23)CC1	2	22	1.2	296	17
CC(C)S(=O)(=O)NC[C@H]1CC[C@H](NC(=O)Cn2c(=O)sc3cc(Cl)ccc32)CC1	0.9	12	1	870	11
